Screening results (PubChem BioAssay)
KCNQ1 block: inhibitors of human KCNQ1 channel, primary screen, cell-based, thallium flux, high-throughput; AID 2642, 2010; Potassium voltage-gated channel subfamily KQT member 1 (Homo sapiens), P51787; CHO-K1 KCNQ1, FluxOR thallium flux fluorescence; active compounds read high; hit rate 1.3% among 310,000; B-score at 10 µM;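 active means compounds whose thallium flux B-score, printed positive for inhibition, exceeds three library SD while starting fluorescence stays within three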;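 further: channel opened by potassium depolarization with thallium stimulus after 20 min compound exposure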
hERG protect: hERG rescue from dofetilide block, primary screen, cell-based, CHO-hERG, FluxOR thallium flux, dofetilide IC70; Voltage-gated inwardly rectifying potassium channel KCNH2 (Homo sapiens), Q12809; dofetilide IC70 present; activation (rescue from dofetilide block), less the hit threshold, % at 10 µM; hit rate 0.51% among 310,000;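 active means activation above the mean of controls blocked by dofetilide plus 5 SD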;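 further: thallium influx through hERG after potassium depolarization seen as dye fluorescence rise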
KCNK9 inh: KCNK9 potassium channel inhibitors, primary screen, HEK293 cells, thallium flux; AID 488922, 2010; B-score at 10 µM; Potassium channel subfamily K member 9 (Homo sapiens), Q9NPC2; FluxOR thallium flux fluorescence; active compounds read low; hit rate 1.2% among 310,000;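 active means ratio B-score over 3 SD below the library mean, with starting fluorescence within 5 SD of its mean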;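 further: negative B-score means less thallium flux so channel inhibition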
Kir21 inh: inhibitors of mouse Kir2.1 inward-rectifier potassium channel. hit rate 0.85% among 310,000. B-score at 10 µM. HEK293-Kir2.1, FluxOR thallium flux fluorescence; active compounds read low. AID 1672, 2009;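 active means fluorescence ratio B-score at or below minus 3 SD of library scores, with starting-brightness B-score within 2 SD, cut at about -4.2 in these data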;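 further: channel flux triggered by added potassium and thallium sulfate stimulus; B-score of peak minus minimum fluorescence over baseline after thallium stimulus; more negative B-score means stronger Kir2.1 block with less thallium influx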
KCNQ1 act: potentiators or activators of KCNQ1 channel, primary screen, cell-based, thallium flux, high-throughput; Potassium voltage-gated channel subfamily KQT member 1 (Homo sapiens), P51787; CHO-K1 KCNQ1, thallium flux FluxOR fluorescence; active compounds read high; B-score at 10 µM; hit rate 0.35% among 310,000; AID 2648, 2010;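 active means fluorescence ratio B-score, a plate-corrected score, at least three library SD, with initial intensity B-score within 5 SD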
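assay system = CHO-K1 cells stably expressing KCNQ1 | medium = assay buffer, equal DMSO in all wells | timing = 37 °C overnight plating, 90-min dark dye load, 20-min compound pretreatment | measured by = kinetic FluxOR thallium fluorescence, 10-s 1-Hz baseline, 110-s post-stimulus read | measure = fluorescence change relative to baseline, converted to B score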
KCNK3 block: human KCNK3 channel inhibitors, primary screen, CHO cells, FluxOR thallium flux, B-score; hit rate 0.84% among 340,000; B-score at 10 µM; Potassium channel subfamily K member 3 (Homo sapiens), O14649; FluxOR fluorescence; active compounds read low;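 active means B-score under library mean minus 4 SD, starting fluorescence ratio at most library mean plus 5 SD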;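 further: more negative B-score means stronger inhibition of thallium flux through KCNK3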
KCNK9 inh conf: KCNK9 potassium channel inhibitors, confirmation, HEK293 cells, thallium flux, duplicate; shares compounds with KCNK9 inh; FluxOR thallium flux fluorescence; inhibition, % at 10 µM; hit rate 43% among 4,900; AID 492992, 2010;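 active means thallium signal inhibited by more than 5 SD of the compound-free buffer control wells, on both duplicate plates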
Kir2-1 spec: mouse Kir2.1 channel inhibition, confirmation, selectivity assay for KCNK9 modulator project, cell-based, HEK293, thallium flux; shares compounds with KCNK9 inh; Kir2.1 cells, FluxOR thallium flux fluorescence; inhibition, % at 10 µM; hit rate 4% among 4,900; AID 492993, 2010;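 active means thallium signal drop more than 5 SD beyond the mean of the no-compound control wells, seen in both duplicate plates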;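 further: signal is fluorescence rise after thallium addition divided by baseline fluorescence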
KCNK9 uninduced: thallium flux in non-induced HEK293 cells, confirmation, counter-screen for KCNK9 inhibitor project, cell-based, second counter screen, non-induced KCNK9-HEK293. FluxOR thallium flux. shares compounds with KCNK9 inh. inhibition, % at 10 µM. hit rate 40% among 4,900;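 active means thallium signal drop beyond 5 SD of the untreated control mean, on both duplicate plates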
Of the large screens only hits and unclear results are named; the others gave an inactive call (follow-up assays come after a bar, where shown). Shown are actives, neighbours in structure and some others; about 3.7% of the full set was active somewhere.

S=C(c1c[nH]c2ccc(Br)cc12)N1CCOCC1	KCNK9 inh -8.7 | KCNK9 inh conf 50% | Kir2-1 spec inactive | KCNK9 uninduced inactive
O=C(Nc1cccc(S(=O)(=O)NC2=NCCC2)c1)c1cn(-c2ccccc2)nc1-c1ccc(F)cc1	none (no result: KCNQ1 block, hERG protect, KCNK9 inh, Kir21 inh, KCNQ1 act)
CCOC(=O)c1cccc(NC(=O)CSc2nnc(COc3ccccc3)n2CC)c1	none
CCCc1ccc2oc(C(=O)N3CCN(c4cnccn4)CC3)c(C)c2c1	none
Cc1ccc(S(=O)(=O)NC(=O)N2CCCC2)cc1	none (no result: KCNQ1 block, hERG protect, KCNK9 inh, Kir21 inh, KCNQ1 act)
N#C/C(=C/c1ccc(N2CCCCCC2)o1)c1cccc(F)c1	KCNQ1 block 9, KCNK9 inh -15.1, KCNK3 block -13 | KCNK9 inh conf 74.0% | Kir2-1 spec inactive | KCNK9 uninduced 71.0%
CNC(=S)Nc1ccc(C)cc1	none
NC(=O)COC(=O)c1oc2ccccc2c1CSc1ccc(Cl)cc1	none
CCOC(=O)COc1c(OC)cc(Cl)cc1C1Nc2ccccc2C(=O)N1c1ccc(F)cc1 (stereo not drawn)	KCNK9 inh -12.4 | KCNK9 inh conf 63.5% | Kir2-1 spec inactive | KCNK9 uninduced 41.0%
CCOC(=O)C1=C(COc2ccc(C)cc2)NC(=O)NC1c1cc(C)ccc1C (stereo not drawn)	none
COc1ccc(S(=O)(=O)N2CCCCC2)cc1NC(=O)COC(=O)c1ccco1	none (no result: KCNQ1 block, hERG protect, KCNK9 inh, Kir21 inh, KCNQ1 act)
COc1cccc(NS(=O)(=O)c2ccc3c(c2)NC(=O)CC(=O)N3)c1	none
CCOc1ccc2cc(/C=C/C(=O)c3ccco3)c(Cl)nc2c1	KCNK9 inh -12, KCNK3 block -9.6 | KCNK9 inh conf inactive | Kir2-1 spec inactive | KCNK9 uninduced 33%
Cc1ccc(-c2csc(NC(=O)c3ccc(-c4ccccc4)cc3)n2)o1	KCNK9 inh -9.75 | KCNK9 inh conf inactive | Kir2-1 spec inactive | KCNK9 uninduced inactive
O=C(COc1ccccc1-c1ccccc1)N/N=C/c1cccc2ccccc12	none
CCCOc1ccc(-c2c(=O)n(OCc3ccc([N+](=O)[O-])cc3)c3ccccc3[n+]2[O-])cc1	KCNK9 inh -11 | KCNK9 inh conf 50.5% | Kir2-1 spec inactive | KCNK9 uninduced 33.5%
O=C(/C=C/c1ccc(-c2ccccc2[N+](=O)[O-])o1)c1ccccc1	KCNK9 inh -8.5 | KCNK9 inh conf 40% | Kir2-1 spec inactive | KCNK9 uninduced 28%
CCOC(=O)c1c(NC(=O)CSc2nnc(C)c(=O)[nH]2)sc2c1CCCC2	none
CCCCn1c(N)c(N(CCOC)C(=O)CSCc2ccccc2C)c(=O)[nH]c1=O	none
C/C(=C\c1ccccc1)CN1CCN(c2ccccc2)CC1	none | KCNK9 inh conf inactive | Kir2-1 spec inactive | KCNK9 uninduced inactive
Cc1ccc(C)c(OCCC(=O)NCCc2ccc(F)cc2)c1	none
O=C(COc1ccc(Br)cc1)Nc1nc(-c2cccnc2)cs1	none
C/C(=N\NC(=S)NCCc1ccccc1)c1ccc(C)cc1	none | KCNK9 inh conf inactive | Kir2-1 spec inactive | KCNK9 uninduced inactive
CC1Nc2ncnc(N3CCc4ccccc4C3)c2N(Cc2ccc(Br)cc2)C1=O (stereo not drawn)	KCNK9 inh -11.1 | KCNK9 inh conf 31.0% | Kir2-1 spec inactive | KCNK9 uninduced 30.5%
O=C(c1ccccc1Sc1ccccc1[N+](=O)[O-])N1CCCCC1	none | KCNK9 inh conf inactive | Kir2-1 spec inactive | KCNK9 uninduced inactive
O=C(Nc1ccc(C(F)(F)F)cc1Cl)c1ccc(Cn2cc(Br)cn2)o1	KCNK9 inh -12 | KCNK9 inh conf 37% | Kir2-1 spec inactive | KCNK9 uninduced 46%
O=C(COc1ccccc1[N+](=O)[O-])Nc1ccc2oc(=O)ccc2c1	KCNK9 inh -9.63 | KCNK9 inh conf inactive | Kir2-1 spec inactive | KCNK9 uninduced inactive
CCN(CC)C(=O)c1nc[nH]c1C(=O)N1CCC(C)CC1	none (no result: KCNQ1 block, hERG protect, KCNK9 inh, Kir21 inh, KCNQ1 act)
Cc1cc(C)cc(C(=O)NC(CC(N)=O)c2ccc(N3CCN(c4ccccc4)CC3)c([N+](=O)[O-])c2)c1 (stereo not drawn)	none
COc1cccc(C(=O)Nc2ccc(C(=O)O)cc2)c1	none
CC(SC1=Nc2ccccc2C2CC=NN12)C(=O)NC1(C#N)CCCCC1 (stereo not drawn)	KCNK9 inh -10, Kir21 inh -4.6 | KCNK9 inh conf 46% | Kir2-1 spec inactive | KCNK9 uninduced 42%
CC(NC(=O)CCNC(=O)c1ccc(C(C)(C)C)cc1)c1ccccc1 (stereo not drawn)	none (no result: KCNQ1 block, hERG protect, KCNK9 inh, Kir21 inh, KCNQ1 act)
Nn1c(SCc2cccc(F)c2)nnc1-c1ccncc1	none
Cc1ccc(CSc2nc3ccsc3c(=O)n2Cc2ccccn2)cc1	KCNK9 inh -14 | KCNK9 inh conf 79% | Kir2-1 spec inactive | KCNK9 uninduced 44%
O=S(=O)(c1ccc(F)c(F)c1)N1CCN(CCc2ccccc2)CC1	none | KCNK9 inh conf inactive | Kir2-1 spec inactive | KCNK9 uninduced inactive
CC(C)(C)n1nnnc1C(c1ccc(C(F)(F)F)cc1)N(Cc1ccc(F)cc1)Cc1ccco1 (stereo not drawn)	KCNK9 inh -10.5 | KCNK9 inh conf 41.5% | Kir2-1 spec inactive | KCNK9 uninduced 31.0%
CC(C)CCn1nc(C(=O)Nc2nc3c(s2)CCCC3)c2ccccc2c1=O	KCNK9 inh -17 | KCNK9 inh conf 76% | Kir2-1 spec inactive | KCNK9 uninduced inactive
